Measured values published in ChEMBL document CHEMBL5357070, “Nicotinamide Phosphoribosyltransferase Positive Allosteric Modulators Attenuate Neuronal Oxidative Stress” (ACS Med Chem Lett, 2024).
The source made the active and inactive calls. No cut-off for these calls is given here.

How the values were obtained:
HT-22 [1] = test: Inhibition of oxidative stress in HT-22 cells assessed as fold reduction in […] induced ROS level at 5.0 uM measured after 18 to 24 hrs by MitoSOX red dye based flow cytometry analysis; type: functional, Mus musculus; settings: time 18-24 hrs
Outline: (§1)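 HT22 mouse hippocampal neuronal cells (passage 12-50) grown in DMEM with 10% FBS, seeded at 3,000-5,000 cells/well on poly D-lysine-coated wells and left overnight. Cells were pretreated with compound in matched DMSO/PBS vehicle for 18-24 h, then stressed with recombinant mouse TNFα for a further 18-24 h. Staining in PBS used 1 μM calcein-AM, 5 μM MitoSOX and 10 μg/mL Hoechst for 30-45 min. Mitochondrial ROS was read as MitoSOX mean intensity on a Celigo imaging cytometer and given as fold-change over vehicle. Each run had ≥3 intraplate replicates, and the assay was repeated in ≥3 separate experiments.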

HT-22 [2] = test: Inhibition of oxidative stress in HT-22 cells assessed as fold reduction in […] induced ROS level at 0.3 uM measured after 18 to 24 hrs by MitoSOX red dye based flow cytometry analysis; type: functional, Mus musculus; settings: time 18-24 hrs; outline: as §1
[3] = biological target: T1, Nicotinamide phosphoribosyltransferase (Homo sapiens, UniProt P43490); test: Positive allosteric modulator activity at human C-terminal his 6 tagged NAMPT using NAM and PRPP as substrate by coupled enzymatic analysis
Target sequence in this assay (P43490 whole entry): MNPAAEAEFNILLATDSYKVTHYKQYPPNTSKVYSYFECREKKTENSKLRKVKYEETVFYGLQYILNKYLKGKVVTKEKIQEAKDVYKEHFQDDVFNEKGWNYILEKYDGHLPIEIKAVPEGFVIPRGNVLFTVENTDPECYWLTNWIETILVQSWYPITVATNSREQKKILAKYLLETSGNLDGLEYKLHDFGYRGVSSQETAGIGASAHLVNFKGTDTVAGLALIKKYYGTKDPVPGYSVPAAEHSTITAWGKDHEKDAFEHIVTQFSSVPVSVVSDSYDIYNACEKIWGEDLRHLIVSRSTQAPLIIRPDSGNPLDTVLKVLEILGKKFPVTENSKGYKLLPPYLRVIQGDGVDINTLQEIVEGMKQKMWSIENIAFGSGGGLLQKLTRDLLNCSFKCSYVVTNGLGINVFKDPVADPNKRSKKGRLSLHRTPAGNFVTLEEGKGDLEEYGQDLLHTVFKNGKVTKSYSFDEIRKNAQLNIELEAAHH

HT-22 [4] = test: Inhibition of oxidative stress in HT-22 cells assessed as fold reduction in […] induced ROS level at 40 uM measured after 18 to 24 hrs by MitoSOX red dye based flow cytometry analysis; type: functional, Mus musculus; settings: time 18-24 hrs; outline: as §1
HT-22 [5] = test: Inhibition of oxidative stress in HT-22 cells assessed as fold reduction in […] induced ROS level at 2.5 uM measured after 18 to 24 hrs by MitoSOX red dye based flow cytometry analysis; type: functional, Mus musculus; settings: time 18-24 hrs; outline: as §1
[6] = biological target: T1, Nicotinamide phosphoribosyltransferase; test: Positive allosteric modulator activity at C-terminal his 6 tagged NAMPT in human THP-1 cells assessed as increase in NAD+ level at 30 uM incubated for 24 hrs by NAD-glo assay relative to control; type: cell-based
Outline: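 THP-1 cells in RPMI 1640 with 10% heat-inactivated FBS, seeded at 37,500 cells/well (low passage). Held 1.5 h at 37 °C, 5% CO2, then treated with compound in DMSO (final ≤1%) for 24 h. NAD+ measured by NAD+/NADH-Glo luminescence. Three separate experiments per concentration.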
Target sequence in this assay (P43490 whole entry, looked up): as the sequence (P43490 whole entry) above

HT-22 [7] = test: Inhibition of oxidative stress in HT-22 cells assessed as reduction in […] induced ROS level at 20 to 40 uM measured after 18 to 24 hrs by MitoSOX red dye based flow cytometry analysis; type: functional, cell-based; settings: Mus musculus, dose 20-40 µM, time 18-24 hrs
Outline: (§2)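 HT22 mouse hippocampal neuronal cells (passage 12-50) seeded at 3,000-5,000 cells/well on poly D-lysine-coated wells and incubated overnight. Cells pretreated with compound (DMSO stocks, matched vehicle) for 18-24 h, then exposed to glutamate or mouse TNFα for 18-24 h. Stained in PBS with 1 μM calcein-AM, 5 μM MitoSOX and 10 μg/mL Hoechst for 30-45 min. Imaging cytometry; MitoSOX mean intensity expressed as fold over vehicle. At least three experiments, each with at least triplicate wells.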

HT-22 [8] = test: Neuroprotective activity against glutamate induced excitotoxicity in HT-22 cells assessed as decrease in ROS activity measured after 18 to 24 hrs MitoSOX red dye based flow cytometry analysis; type: functional, cell-based; settings: Mus musculus, dose 1.25-40 µM, time 18-24 hrs; outline: as §2
HT-22 [9] = test: Neuroprotective activity against glutamate induced excitotoxicity in HT-22 cells assessed as decrease in ROS activity at 20 to 40 uM measured after 18 to 24 hrs by MitoSOX red dye based flow cytometry analysis; type: functional, cell-based; settings: Mus musculus, dose 20-40 µM, time 18-24 hrs; outline: as §2

Q: With O=C(NCc1ccncc1)Nc1ccc(S(=O)(=O)N2CC3CCC(C2)O3)cc1 as the compound, how does the “fold change (FC)” value (HT-22 [1]) read?
A: 1.348

Q: What about the “fold change (FC)” value (HT-22 [2]) of the same compound?
A: 1.26

Q: COc1ccc(CNC(=O)c2ccco2)cc1 was tested. Which EC50 [3] did it give?
A: Not Active

Q: Which “fold change (FC)” value (HT-22 [4]) does the source give for COc1ccc(CN(CCC2(C(C)C)CCOC(C)(C)C2)C(=O)c2ccco2)cc1 (stereo not given) here?
A: 1.133

Q: What about the “fold change (FC)” value (HT-22 [5]) of the same compound?
A: 1.425

Q: What about the “fold change (FC)” value (HT-22 [2]) of the same compound?
A: 1.434

Q: And the Activity [6]?
A: 18%

Q: COc1ccc(CN(CCC2(C(C)C)CCOC(C)(C)C2)C(=O)c2ccc(Br)s2)cc1 (stereo not given) was tested. Which EC50 ([3]; read-out: EC50) did it give?
A: 12.8 µM

Q: CC(C)C1(CCN(Cc2ccc(N(C)C)cc2)C(=O)c2ccco2)CCOC(C)(C)C1 (stereo not given) was tested. Which inhibition (HT-22 [7]) did it give?
A: Active

Q: What about the EC50 ([3]; read-out: EC50) of the same compound?
A: 3.29 µM

Q: What about the Activity (HT-22 [8]) of the same compound?
A: Dose-Dependent Effect

Q: What about the Activity (HT-22 [9]) of the same compound?
A: Active

Q: And the “fold change (FC)” value (HT-22 [1])?
A: 1.287

Q: And the “fold change (FC)” value (HT-22 [5])?
A: 1.247

Q: And the Activity ([6]; filed as positive allosteric modulator)?
A: 88%

Q: For CC(C)C1(CCN(Cc2ccc(OC(F)(F)F)cc2)C(=O)c2ccco2)CCOC(C)(C)C1 (stereo not given), which EC50 [3] is on record?
A: Not Active

Q: For COc1ccc(CN(CCC2(C(C)C)CCOC(C)(C)C2)C(=O)c2cncnc2)cc1 (stereo not given), which EC50 [3] is on record?
A: Not Active

Q: For COc1ccc(CN(CCC2(C(C)C)CCOC(C)(C)C2)C(=O)c2cnc[nH]2)cc1 (stereo not given), which EC50 [3] is on record?
A: > 8 µM

Q: Which EC50 [3] does the source give for COc1ccc(CN(CCC2(C(C)C)CCOC(C)(C)C2)C(=O)c2ccco2)c(C(F)(F)F)c1 (stereo not given) here?
A: Not Active

Q: With COc1ccc(CNCCC2CCOCC2)cc1 as the compound, how does the EC50 [3] read?
A: Not Active
